Assay results reported in ChEMBL document CHEMBL1147658, “[2-11C]isopropyl-, [1-11C]ethyl-, and [11C]methyl-labeled phenoxyphenyl acetamide derivatives as positron emission tomography ligands for the peripheral benzodiazepine receptor: radiosynthesis, uptake, and in vivo binding in brain” (J Med Chem, 2006).

How the values were obtained:
[1] = target: GABA-A receptor; anion channel; experiment: Displacement of [11C]Flumazenil from Sprague-Dawley rat brain CBR; format: tissue-based
[2] = target: T1, Translocator protein (Rattus norvegicus, UniProt P16257); experiment: Displacement of [11C][…] from Sprague-Dawley rat brain PBR; format: tissue-based
[3] = Distribution coefficient of the compound, log D; format: physicochemical; conditions: octanol/water
How it was run: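 [11C]ligand (3-5 MBq) shaken with 1-octanol and 10 mM phosphate buffer pH 7.4, 5 mL each, then equilibrated 1 h at room temperature. Both phases counted by gamma counter; log D taken as the organic/aqueous concentration ratio (n=3).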

[4] = target: T1, Translocator protein; experiment: Displacement of [11C]DAA1106 from Sprague-Dawley rat brain PBR; format: tissue-based
[5] = system: Rattus norvegicus; experiment: Decrease in uptake in iv dosed Sprague-Dawley rat brain frontal cortex after 30 mins per gram of wet tissue in presence of 1 mg/kg DAA1106; format: ADME, organism-based; set-up: dose 1 mg/kg, route intravenous; conditions: in vivo, 0.5 h
How it was run: (§1)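 Rats given [11C]ligand 45-50 MBq iv, alone or mixed with nonradioactive DAA1106 (1 mg/kg in 10% EtOH/saline). Killed 30 min later under ether. Brains frozen, cut into 20 µm sagittal cryosections and exposed to imaging plates for 60 min. Regional radioactivity read by bioimaging analyzer; brain uptake expressed as % injected dose per gram wet tissue (n=3).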

[6] = system: Rattus norvegicus; experiment: Ratio for decrease in uptake in iv dosed Sprague-Dawley rat brain cerebellum to frontal cortex after 30 mins per gram of wet tissue in presence of 1 mg/kg DAA1106; format: ADME, organism-based; set-up: dose 1 mg/kg, route intravenous; conditions: in vivo, 0.5 h; how it was run: as §1
[7] = system: Rattus norvegicus; experiment: Uptake in iv dosed Sprague-Dawley rat brain after 30 mins per gram of wet tissue; format: ADME, organism-based; conditions: in vivo, 0.5 h; how it was run: as §1
[8] = system: Rattus norvegicus; experiment: Decrease in uptake in iv dosed Sprague-Dawley rat brain olfactory bulb after 30 mins per gram of wet tissue in presence of 1 mg/kg DAA1106; format: ADME, organism-based; set-up: dose 1 mg/kg, route intravenous; conditions: in vivo, 0.5 h; how it was run: as §1
[9] = system: Rattus norvegicus; experiment: Decrease in uptake in iv dosed Sprague-Dawley rat brain striatum after 30 mins per gram of wet tissue in presence of 1 mg/kg DAA1106; format: ADME, organism-based; set-up: dose 1 mg/kg, route intravenous; conditions: in vivo, 0.5 h; how it was run: as §1
[10] = Plasma half life in iv dosed monkey; format: ADME, organism-based, Macaca mulatta; conditions: rhesus monkey
How it was run: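 Monkey given [11C]ligand 70-80 MBq iv. Arterial blood drawn at 1, 2, 5, 10, 20, 30 and 60 min. Plasma deproteinized with CH3CN and analysed by radio-HPLC for percentage of unchanged ligand.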

[11] = system: Rattus norvegicus; experiment: Ratio for decrease in uptake in iv dosed Sprague-Dawley rat brain olfactory bulb to frontal cortex after 30 mins per gram of wet tissue in presence of 1 mg/kg DAA1106; format: ADME, organism-based; set-up: dose 1 mg/kg, route intravenous; conditions: in vivo, 0.5 h; how it was run: as §1
[12] = system: Rattus norvegicus; experiment: Ratio for decrease in uptake in iv dosed Sprague-Dawley rat brain striatum to frontal cortex after 30 mins per gram of wet tissue in presence of 1 mg/kg DAA1106; format: ADME, organism-based; set-up: dose 1 mg/kg, route intravenous; conditions: in vivo, 0.5 h; how it was run: as §1
[13] = system: Rhesus monkey; experiment: Decrease in uptake in iv dosed rhesus monkey brain occipital cortex after 90 mins in presence of 1 mg/kg DAA1106; format: ADME, organism-based, Macaca mulatta; set-up: dose 1 mg/kg, route intravenous; conditions: in vivo, 1.5 h
How it was run: (§2)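 One awake male rhesus monkey (about 7.5 kg) imaged by 3D dynamic PET for 90 min after [11C]ligand 70-80 MBq iv. Blocker given iv 2 min before tracer: DAA1106 1 mg/kg, or PK11195 5 mg/kg, each in 10% EtOH/saline. Time-activity curves taken from 5 mm ROI on occipital cortex, as % dose/mL.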

[14] = system: Rattus norvegicus; experiment: Decrease in uptake in iv dosed Sprague-Dawley rat brain cerebellum after 30 mins per gram of wet tissue in presence of 1 mg/kg DAA1106; format: ADME, organism-based; set-up: dose 1 mg/kg, route intravenous; conditions: in vivo, 0.5 h; how it was run: as §1
[15] = system: Rhesus monkey; experiment: Decrease in uptake in iv dosed rhesus monkey brain occipital cortex after 90 mins in presence of 5 mg/kg […]; format: ADME, organism-based, Macaca mulatta; set-up: dose 5 mg/kg, route intravenous; conditions: in vivo, 1.5 h; how it was run: as §2

T1 sequence (P16257 whole entry, looked up): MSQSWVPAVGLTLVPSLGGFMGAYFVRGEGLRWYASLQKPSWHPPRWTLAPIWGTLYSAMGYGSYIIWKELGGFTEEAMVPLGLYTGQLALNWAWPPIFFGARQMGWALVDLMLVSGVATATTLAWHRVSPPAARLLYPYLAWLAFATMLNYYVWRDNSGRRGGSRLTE

Structure (SMILES)	Ki [1] [nM]	Ki [2] [nM]	logD [3]	Ki [4] [nM]	Drug uptake [5] [%]	Ratio [6]	Drug uptake [7] [%]	Drug uptake [8] [%]	Drug uptake [9] [%]	half-life [10] [min]	Ratio [11]	Ratio [12]	Drug uptake [13] [%]	Drug uptake [14] [%]	Drug uptake [15] [%]
CC(=O)N(Cc1ccccc1OC(C)C)c1ccc(Cl)cc1Oc1ccccc1	> 1000	0.19	4.02	0.68											
COc1ccccc1CN(C(C)=O)c1ccc(Cl)cc1Oc1ccccc1	> 1000	0.074	3.74	0.31											
CC(=O)N(Cc1ccccc1O[11CH](C)C)c1ccc(Cl)cc1Oc1ccccc1					63	1	0.17	43	63	13	1.5	1			
CC(=O)N(Cc1ccccc1O[11CH3])c1ccc(Cl)cc1Oc1ccccc1					63	1	0.32	37	63	21	2.3	1	60		
C[11CH2]Oc1ccccc1CN(C(C)=O)c1ccc(Cl)cc1Oc1ccccc1					63	1	0.27	33	63	20	1.5	1			
CCOc1ccccc1CN(C(C)=O)c1ccc(Cl)cc1Oc1ccccc1	> 1000	0.098	3.81	0.41											
COc1ccc(OC)c(CN(C(C)=O)c2cc(F)ccc2Oc2ccccc2)c1	> 1000	0.095													
CCC(C)N(C)C(=O)c1cc2ccccc2c(-c2ccccc2Cl)n1 (configuration not stated) [PK-11195]	> 1000													44	70
